Paper PMC11370311 (Cell reports, 2024)

What was measured:
[1] = test system: GST-SART3(HAT) (N + C); assay: Biotinylated GAR peptide pull-down of GST-SART3; type: binding; conditions: 2 μg GST-tagged protein, 1h at 4°C, western blot, repeated three times
Outline: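 Streptavidin beads loaded with biotinylated GAR peptides (1 h, 4°C, rocking): fibrillarin unmethylated, ADMA or SDMA; coilin unmethylated, or SDMA at Arg 1–3 or 3–5. After 3 washes in mild lysis buffer (10 mM Tris/Cl pH 7.5, 0.5 mM EDTA, 0.5% NP-40), beads took 2 μg GST protein for 1 h at 4°C with rocking. Coilin pull-downs also ran in RIPA. Bound protein was eluted and read by western blot.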

[2] = test system: interaction between GFP-SART3 and endogenous coilin; assay: Co-IP of GFP-SART3 with endogenous coilin; type: cell-based, human; conditions: HEK293T; 3 days; 10uM EPZ015666 or 1uM MS023; IP/western blot
Outline: (§1)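 HEK293T cells were grown at 37°C in DMEM with 10% FBS and 1% antibiotic-antimycotic, then transfected at 80% confluence using lipofectamine 2000. They were treated with 10uM EPZ015666 (PRMT5) or 1uM MS023 (PRMT1) for 3 days. Lysates were made in mild buffer (10mM Tris pH 7.5, 150mM NaCl, 0.5mM EDTA, 0.5% NP-40, protease inhibitors). Anti-GFP on Protein A/G beads was incubated with lysate 2 h at 4°C, then SDS-PAGE, PVDF, ECL western.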

[3] = test system: interaction between SART3 and the representative spliceosomal proteins; assay: Co-IP of GFP-SART3 with representative spliceosomal proteins; type: cell-based, human; conditions: HeLa, 10uM EPZ015666, 3 days, IP/western blot
Outline: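 HeLa SART3-KO clones were made by lentiCRISPRv2 and blasticidin 10 μg/mL, then single-cell cloned. They were restored by lentiviral GFP-SART3 (WT, Y112A or W377A) with puromycin 2 μg/mL selection. Lysates in mild NP-40 buffer were incubated with anti-GFP on Protein A/G beads, 2 h at 4°C, washed three times and boiled. Partners were detected by SDS-PAGE/PVDF western with HRP secondary and ECL on X-ray film.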

[4] = test system: interaction between GFP-SART3 and endogenous fibrillarin; assay: Co-IP of GFP-SART3 with endogenous fibrillarin; type: cell-based, human; conditions: HEK293T; 3 days; 10uM EPZ015666 or 1uM MS023; IP/western blot
Outline: as §1

[5] = test system: SND1; assay: GFP-Trap IP-MS of GFP-RMET; type: cell-based, human; conditions: HEK293T, with vs without AdOx, 3 days, label-free MS
Outline: (§2)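 HEK293T cells at 80% confluence were transfected with GFP-RMET using lipofectamine 2000. Half the cells got 25uM AdOx for 3 days. Lysis was in mild buffer (10 mM Tris/Cl pH 7.5, 150 mM NaCl, 0.5 mM EDTA, 0.5% NP-40) with protease inhibitors, then sonication and clearing. GFP-trap agarose ran 2 h at 4°C, followed by washing, elution, gel and LC-MS. Peptide counts per protein were taken at 1% protein FDR, 2 peptides minimum, and 0.1% peptide FDR.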

[6] = test system: RIOK1; assay: GFP-Trap IP-MS of GFP-RMET; type: cell-based, human; conditions: HEK293T, AdOx-treated, 3 days, label-free MS
Outline: (§3)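 HEK293T cells were transfected with GFP-RMET; half were treated with 25uM AdOx for 3 days. Cells were lysed in mild NP-40 buffer with protease inhibitors and sonicated, and cleared lysate was captured on GFP-trap agarose 2 h at 4°C. Eluates were gel-separated and the excised bands analysed by nanoLC-MS/MS on an Orbitrap Fusion. Sequest HT searching used 10 ppm MS and 0.6 Da MS/MS tolerance, with 1% protein FDR (2 peptides) and 0.1% peptide FDR. Peptide counts per protein were reported.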

[7] = test system: PRMT1; assay: GFP-Trap IP-MS of GFP-RMET; type: cell-based, human; conditions: HEK293T, AdOx-treated, 3 days, label-free MS
Outline: as §3

[8] = test system: MEP50; assay: GFP-Trap IP-MS of GFP-RMET; type: cell-based, human; conditions: HEK293T, AdOx-treated, 3 days, label-free MS
Outline: as §3

[9] = test system: PRMT5; assay: GFP-Trap IP-MS of GFP-RMET; type: cell-based, human; conditions: HEK293T, AdOx-treated, 3 days, label-free MS
Outline: as §3

[10] = test system: SMN; assay: GFP-Trap IP-MS of GFP-RMET; type: cell-based, human; conditions: HEK293T, with vs without AdOx, 3 days, label-free MS
Outline: as §2

Molecule: GGRGRGGGFRGRGRGGGG-Biotin [unmethylated]
- pull-down of GST-SART3(HAT) by fibrillarin GAR peptide ([1]; biotinylated fibrillarin GAR peptides, streptavidin beads, mild buffer (150 mM NaCl)): only the SDMA-modified peptide pulled down GST-SART3(HAT)

Molecule: O=C(NC[C@H](O)CN1CCc2ccccc2C1)c1cc(NC2COC2)ncn1 [EPZ015666]
- interaction between GFP-SART3 and endogenous coilin [2]: reduced the interaction
- interaction between SART3 and representative spliceosomal proteins [3]: inhibits the interaction
- interaction between GFP-SART3 and endogenous fibrillarin [4]: reduced the interaction

Molecule: Biotin-AKGRGMRG[Rme2s]G[Rme2s]G[Rme2s]GHP-Amide
- binding of coilin GAR peptide to GST-SART3(HAT) ([1]; biotinylated coilin GAR peptides, mild buffer (300 mM NaCl)): strong interaction

Molecule: Nc1ncnc2c1ncn2C(C=O)OC(C=O)CO (stereo not shown) [AdOx]
- enrichment of SND1 as RMET binder [5]: selectively enriched as RMET binders, exclusively in cells that were not treated with AdOx
- enrichment of RIOK1 with RMET [6]: relatively enriched
- enrichment of PRMT1 with RMET [7]: relatively enriched
- enrichment of MEP50 with RMET [8]: relatively enriched
- enrichment of PRMT5 with RMET [9]: relatively enriched
- enrichment of SMN as RMET binder [10]: selectively enriched as RMET binders, exclusively in cells that were not treated with AdOx

Molecule: CC(C)Oc1ccc(-c2c[nH]cc2CN(C)CCN)cc1 [MS023]
- interaction between GFP-SART3 and endogenous coilin [2]: this reduced interaction was not observed
- interaction between GFP-SART3 and endogenous fibrillarin [4]: this reduced interaction was not observed
